Experimental findings from ChEMBL document CHEMBL1821606, “Bioactive prenylogous cannabinoid from fiber hemp (Cannabis sativa)” (J Nat Prod, 2011) are described below.

The target in assay [1] is T1, Transient receptor potential cation channel subfamily V member 1 (Homo sapiens, UniProt Q8NER1). The experiment in a line: Agonist activity at human TRPv1 receptor expressed in HEK293 cells assessed as stimulation of intracellular calcium level using Fluo4-AM dye based fluorimetric assay relative to 4 uM ionomycin. The assay is classed as functional, cell-based. (In general: A change in cytosolic calcium serves as a functional read-out for many receptors and channels.)
T1 sequence (Q8NER1 whole entry): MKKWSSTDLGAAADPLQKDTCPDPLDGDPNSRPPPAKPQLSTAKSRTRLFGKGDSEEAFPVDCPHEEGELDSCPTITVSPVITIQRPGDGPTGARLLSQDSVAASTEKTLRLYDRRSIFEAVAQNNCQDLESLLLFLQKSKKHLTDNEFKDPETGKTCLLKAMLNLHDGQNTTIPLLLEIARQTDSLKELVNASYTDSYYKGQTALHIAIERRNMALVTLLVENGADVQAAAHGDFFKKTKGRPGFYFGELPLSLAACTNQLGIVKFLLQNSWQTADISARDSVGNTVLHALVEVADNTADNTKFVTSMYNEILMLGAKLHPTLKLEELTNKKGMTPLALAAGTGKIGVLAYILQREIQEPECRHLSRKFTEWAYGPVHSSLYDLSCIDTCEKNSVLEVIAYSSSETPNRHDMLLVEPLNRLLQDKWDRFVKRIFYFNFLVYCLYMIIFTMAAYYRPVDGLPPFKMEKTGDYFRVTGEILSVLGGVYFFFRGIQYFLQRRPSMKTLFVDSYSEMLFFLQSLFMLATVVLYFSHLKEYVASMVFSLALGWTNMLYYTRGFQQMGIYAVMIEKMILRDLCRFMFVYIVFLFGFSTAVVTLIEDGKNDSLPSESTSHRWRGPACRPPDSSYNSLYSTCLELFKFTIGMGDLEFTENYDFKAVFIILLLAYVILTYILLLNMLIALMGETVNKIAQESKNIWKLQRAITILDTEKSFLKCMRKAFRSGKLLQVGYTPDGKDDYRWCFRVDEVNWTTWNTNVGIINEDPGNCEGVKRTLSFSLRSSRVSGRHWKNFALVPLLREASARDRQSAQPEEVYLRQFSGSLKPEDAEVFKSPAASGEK

Assay [2] deals with Transient receptor potential cation channel subfamily A member 1 (Rattus norvegicus) (UniProt Q6RI86). The experiment in a line: Agonist activity at rat recombinant TRPA1 receptor expressed in HEK293 cells assessed as stimulation of intracellular calcium level using Fluo4-AM dye based fluorimetric assay relative to allyl isothiocyanate. The assay is classed as functional, cell-based.
Transient receptor potential cation channel subfamily A member 1 (Rattus norvegicus), sequence (Q6RI86 whole entry): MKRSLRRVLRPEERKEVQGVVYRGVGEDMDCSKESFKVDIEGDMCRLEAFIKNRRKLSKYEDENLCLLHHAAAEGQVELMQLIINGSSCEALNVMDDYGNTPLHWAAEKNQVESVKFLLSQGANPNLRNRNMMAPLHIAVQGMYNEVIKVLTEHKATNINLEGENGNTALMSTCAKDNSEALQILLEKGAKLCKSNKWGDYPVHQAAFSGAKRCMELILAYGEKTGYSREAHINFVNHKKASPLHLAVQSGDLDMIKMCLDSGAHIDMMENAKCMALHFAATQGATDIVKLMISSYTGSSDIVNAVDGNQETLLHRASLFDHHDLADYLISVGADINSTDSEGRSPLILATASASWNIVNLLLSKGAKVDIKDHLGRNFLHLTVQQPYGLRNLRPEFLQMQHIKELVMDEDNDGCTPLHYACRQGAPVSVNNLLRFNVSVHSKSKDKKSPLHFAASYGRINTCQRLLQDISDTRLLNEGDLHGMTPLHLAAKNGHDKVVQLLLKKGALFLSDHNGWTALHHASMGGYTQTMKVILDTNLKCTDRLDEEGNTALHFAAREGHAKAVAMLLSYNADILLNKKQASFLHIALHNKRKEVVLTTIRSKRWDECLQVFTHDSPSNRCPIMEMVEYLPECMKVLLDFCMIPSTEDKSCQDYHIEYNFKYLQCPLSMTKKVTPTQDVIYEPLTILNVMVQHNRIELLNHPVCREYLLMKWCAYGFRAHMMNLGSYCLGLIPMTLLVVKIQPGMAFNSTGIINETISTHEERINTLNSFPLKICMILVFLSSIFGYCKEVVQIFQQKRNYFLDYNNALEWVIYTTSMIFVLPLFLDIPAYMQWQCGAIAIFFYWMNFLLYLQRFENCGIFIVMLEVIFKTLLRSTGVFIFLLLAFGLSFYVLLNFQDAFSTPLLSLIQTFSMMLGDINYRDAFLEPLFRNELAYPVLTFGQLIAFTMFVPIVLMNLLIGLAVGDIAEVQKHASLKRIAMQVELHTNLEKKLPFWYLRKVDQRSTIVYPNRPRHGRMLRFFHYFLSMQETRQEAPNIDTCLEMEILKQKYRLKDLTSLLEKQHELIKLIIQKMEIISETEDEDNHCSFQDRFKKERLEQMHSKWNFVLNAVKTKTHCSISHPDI

The target of assay [3] is Cannabinoid receptor 1 (Homo sapiens, UniProt P21554). As to the kind of experiment: Displacement of [3H]-CP-55,940 from human recombinant CB1 receptor expressed in HEK293 cells membrane incubated for 90 mins. It counts as cell membranes. On the technique in general: In a radioligand displacement assay an active substance lowers the binding of a labelled ligand.
Cannabinoid receptor 1, sequence (P21554 whole entry): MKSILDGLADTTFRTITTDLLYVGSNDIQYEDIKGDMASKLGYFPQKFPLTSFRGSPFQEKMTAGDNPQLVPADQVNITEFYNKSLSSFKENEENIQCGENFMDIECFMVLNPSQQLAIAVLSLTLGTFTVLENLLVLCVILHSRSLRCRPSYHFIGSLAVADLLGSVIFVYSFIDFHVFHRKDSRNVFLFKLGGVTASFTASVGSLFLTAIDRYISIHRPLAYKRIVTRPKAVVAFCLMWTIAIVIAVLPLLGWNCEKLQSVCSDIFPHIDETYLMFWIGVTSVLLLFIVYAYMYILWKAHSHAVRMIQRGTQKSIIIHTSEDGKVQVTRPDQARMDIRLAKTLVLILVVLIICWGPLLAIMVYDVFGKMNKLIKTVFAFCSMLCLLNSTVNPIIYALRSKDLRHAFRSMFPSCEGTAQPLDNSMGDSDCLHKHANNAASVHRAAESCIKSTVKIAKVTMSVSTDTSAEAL
Assay [4] concerns the target T1, Transient receptor potential cation channel subfamily V member 1. The experiment in a line: Agonist activity at human TRPv1 receptor expressed in HEK293 cells assessed as stimulation of intracellular calcium level using Fluo4-AM dye based fluorimetric assay. It counts as functional, cell-based. In a few lines: (§1)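 Stable HEK293 lines (G-418 selected, expression checked by qPCR) loaded 1 h at room temperature with Fluo-4 AM 4 μM. Cells washed and resuspended in Tyrode's buffer pH 7.4. Fluorescence (ex 488/em 516 nm) read in a stirred cuvette at 25 °C before and after test compound at various concentrations. EC50 from sigmoidal variable-slope fit. At least triplicate.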

For assay [5] the target is unchanged. The experiment in a line: Antagonist activity at human TRPv1 receptor expressed in HEK293 cells assessed as inhibition of 0.1 um capsaicin-induced stimulation of intracellular calcium level using Fluo4-AM dye based fluorimetric assay. It counts as functional, cell-based. The procedure, abridged:
(§2)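 Fluo-4 AM loaded stable HEK293 cells in Tyrode's buffer, read at 25 °C (ex 488/em 516 nm). Test compound added to the cuvette 5 min before the agonist: capsaicin 0.1 μM (TRPV1), AITC 100 μM (TRPA1), LPC 3 μM (TRPV2). Agonist alone taken as 100%. IC50 for half-maximal inhibition from curve fit. At least triplicate.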

Assay [6] deals with T2, Transient receptor potential cation channel subfamily V member 2 (Rattus norvegicus, UniProt Q9WUD2).
T2 sequence (Q9WUD2 whole entry): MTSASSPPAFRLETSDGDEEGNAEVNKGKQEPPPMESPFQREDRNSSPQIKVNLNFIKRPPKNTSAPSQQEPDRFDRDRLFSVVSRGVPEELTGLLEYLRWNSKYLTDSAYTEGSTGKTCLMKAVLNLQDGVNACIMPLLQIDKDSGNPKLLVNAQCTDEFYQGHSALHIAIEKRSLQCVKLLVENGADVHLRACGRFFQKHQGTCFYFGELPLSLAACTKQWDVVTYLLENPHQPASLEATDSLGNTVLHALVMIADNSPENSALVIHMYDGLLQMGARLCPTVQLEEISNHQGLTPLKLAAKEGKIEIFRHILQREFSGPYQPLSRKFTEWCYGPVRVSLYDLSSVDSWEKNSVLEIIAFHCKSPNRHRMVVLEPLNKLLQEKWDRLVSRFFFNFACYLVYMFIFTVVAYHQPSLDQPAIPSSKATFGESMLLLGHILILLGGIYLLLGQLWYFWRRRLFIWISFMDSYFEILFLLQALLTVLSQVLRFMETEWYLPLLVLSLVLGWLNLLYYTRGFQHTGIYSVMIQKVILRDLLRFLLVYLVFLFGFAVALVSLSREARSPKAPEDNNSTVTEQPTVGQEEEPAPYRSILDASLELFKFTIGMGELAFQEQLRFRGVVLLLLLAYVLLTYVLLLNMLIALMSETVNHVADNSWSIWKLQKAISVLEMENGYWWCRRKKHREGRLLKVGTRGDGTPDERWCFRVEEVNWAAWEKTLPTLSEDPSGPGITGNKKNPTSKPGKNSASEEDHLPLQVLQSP
The experiment in a line: Antagonist activity at rat recombinant TRPV2 receptor expressed in HEK293 cells assessed as inhibition of 3 uM lysophosphatidylcholine-induced stimulation of intracellular calcium level using Fluo4-AM dye based fluorimetric assay. The assay is classed as functional, cell-based. The procedure, abridged: as §2

Assay [7] concerns the target T2, Transient receptor potential cation channel subfamily V member 2. As to the kind of experiment: Agonist activity at rat recombinant TRPV2 receptor expressed in HEK293 cells assessed as stimulation of intracellular calcium level using Fluo4-AM dye based fluorimetric assay. The assay is classed as functional, cell-based. The procedure, abridged: as §1
Assay [8] deals with Transient receptor potential cation channel subfamily M member 8 (Rattus norvegicus, UniProt Q8R455). As to the kind of experiment: Antagonist activity at rat recombinant TRPM8 receptor expressed in HEK293 cells assessed as inhibition of 0.25 uM icilin-induced stimulation of intracellular calcium level using Fluo4-AM dye based fluorimetric assay. The assay is classed as functional, cell-based. The procedure, abridged:
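Fluo-4 AM loaded rat TRPM8 HEK293 cells in Tyrode's buffer, read at 22 °C with a Peltier-controlled cuvette. Compound added 5 min before 0.25 μM icilin, whose effect alone was taken as 100%. IC50 for half-maximal inhibition from curve fit. At least triplicate.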

For assay [9], the target named is Cannabinoid receptor 2 (Homo sapiens, UniProt P34972). As to the kind of experiment: Displacement of [3H]-CP-55,940 from human recombinant CB2 receptor expressed in HEK293 cells membrane incubated for 90 mins. The assay is classed as cell membranes.
Cannabinoid receptor 2, sequence (P34972 whole entry): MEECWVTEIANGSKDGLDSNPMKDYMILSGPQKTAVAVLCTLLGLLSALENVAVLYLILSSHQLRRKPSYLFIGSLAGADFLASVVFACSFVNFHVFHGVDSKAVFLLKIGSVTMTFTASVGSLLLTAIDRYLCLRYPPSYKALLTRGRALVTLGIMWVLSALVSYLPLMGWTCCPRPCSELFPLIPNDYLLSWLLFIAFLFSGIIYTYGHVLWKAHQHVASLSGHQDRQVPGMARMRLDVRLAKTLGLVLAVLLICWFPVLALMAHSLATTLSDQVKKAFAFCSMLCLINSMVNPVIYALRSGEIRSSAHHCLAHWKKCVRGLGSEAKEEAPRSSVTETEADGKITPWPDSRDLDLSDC
Assay [10] has as its target T3, Transient receptor potential cation channel subfamily A member 1 (Rattus norvegicus, UniProt Q6RI86). The experiment in a line: Agonist activity at rat recombinant TRPA1 receptor expressed in HEK293 cells assessed as stimulation of intracellular calcium level using Fluo4-AM dye based fluorimetric assay. It counts as functional, cell-based. The procedure, abridged:
as §1

The target of assay [11] is T4, Transient receptor potential cation channel subfamily V member 2 (Rattus norvegicus) (UniProt Q9WUD2).
T4 sequence (whole entry): T2 sequence (Q9WUD2 whole entry)
As to the kind of experiment: Agonist activity at rat recombinant TRPV2 receptor expressed in HEK293 cells assessed as stimulation of intracellular calcium level using Fluo4-AM dye based fluorimetric assay relative to 4 uM ionomycin. It counts as functional, cell-based.

Assay [12] has as its target T3, Transient receptor potential cation channel subfamily A member 1. The experiment in a line: Antagonist activity at rat recombinant TRPA1 receptor expressed in HEK293 cells assessed as inhibition of 100 uM allyl isothiocyanate-induced stimulation of intracellular calcium level using Fluo4-AM dye based fluorimetric assay. It counts as functional, cell-based. The procedure, abridged:
as §2

T3 sequence (Q6RI86 whole entry): as the sequence (Q6RI86 whole entry) above
Transient receptor potential cation channel subfamily M member 8, sequence (Q8R455 whole entry): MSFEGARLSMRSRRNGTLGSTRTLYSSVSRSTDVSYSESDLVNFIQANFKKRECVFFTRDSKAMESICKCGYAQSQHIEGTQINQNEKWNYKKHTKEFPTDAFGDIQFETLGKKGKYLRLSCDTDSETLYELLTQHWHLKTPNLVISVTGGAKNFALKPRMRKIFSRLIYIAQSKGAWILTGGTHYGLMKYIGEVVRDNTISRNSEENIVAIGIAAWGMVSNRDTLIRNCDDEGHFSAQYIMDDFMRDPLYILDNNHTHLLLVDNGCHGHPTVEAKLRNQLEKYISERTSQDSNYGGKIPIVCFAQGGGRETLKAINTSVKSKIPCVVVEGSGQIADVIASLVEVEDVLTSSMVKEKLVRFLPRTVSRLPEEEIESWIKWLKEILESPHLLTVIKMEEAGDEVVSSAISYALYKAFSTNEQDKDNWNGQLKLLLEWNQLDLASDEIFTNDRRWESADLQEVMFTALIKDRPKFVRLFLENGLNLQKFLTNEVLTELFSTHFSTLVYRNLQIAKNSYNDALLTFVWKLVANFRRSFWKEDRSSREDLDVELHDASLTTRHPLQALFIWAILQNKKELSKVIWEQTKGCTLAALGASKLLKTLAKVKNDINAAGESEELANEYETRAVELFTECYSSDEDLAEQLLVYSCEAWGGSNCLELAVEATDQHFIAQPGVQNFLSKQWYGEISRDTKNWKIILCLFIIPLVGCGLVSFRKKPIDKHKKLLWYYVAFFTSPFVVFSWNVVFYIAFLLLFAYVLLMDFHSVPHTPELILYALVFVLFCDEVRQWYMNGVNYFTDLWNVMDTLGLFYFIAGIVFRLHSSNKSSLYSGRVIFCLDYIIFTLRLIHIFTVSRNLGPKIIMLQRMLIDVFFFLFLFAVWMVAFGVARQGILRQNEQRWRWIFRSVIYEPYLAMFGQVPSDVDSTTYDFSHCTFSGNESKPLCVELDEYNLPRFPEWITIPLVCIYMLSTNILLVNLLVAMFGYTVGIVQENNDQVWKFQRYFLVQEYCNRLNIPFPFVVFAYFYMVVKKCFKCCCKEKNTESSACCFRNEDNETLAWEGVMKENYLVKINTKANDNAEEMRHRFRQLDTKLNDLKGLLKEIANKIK

With `CCCCCc1cc(O)c(C/C=C(\C)CC/C=C(\C)CCC=C(C)C)c(O)c1` [SESQUICANNABIGEROL], the Emax in [1] stood at 38.8%; in assay [2], 164%; in [11] it was 56%. In addition, the IC50 was found to be 3270 nM in assay [3]; 5700 nM in [5]; 2300 nM in [6]; 950 nM in [8]; 710 nM in [9]; 1200 nM in [12]. Moreover, the Ki was determined as 750 nM in assay [3] and 180 nM in [9]. Moreover, the EC50 amounted to 4400 nM in assay [4], 2700 nM in assay [7] and 1700 nM in assay [10].

Regarding `CCCCCc1cc(O)c(C/C=C(\C)CCC=C(C)C)c(O)c1` [CANNABIGEROL], the maximum response (Emax) in assay [1] turned out to be 33.8%; in assay [2] it was 99.9%; in assay [11] it was 73.6%. In addition, the IC50 in assay [3] amounted to 3310 nM; in [5], 2600 nM; in assay [6], 1500 nM; in [8], 160 nM; in [9], 3460 nM; in assay [12], 13000 nM. Moreover, the Ki stood at 760 nM in assay [3] and 880 nM in [9]. Moreover, the EC50 in assay [4] stood at 1300 nM; in [7] it was 1700 nM; in [10] it was 700 nM.

As usually defined, the Emax is the maximal effect, on the per cent scale that the assay sets. What is called IC50 is the concentration at which inhibition is half-maximal. As a reminder, the Ki is the equilibrium dissociation constant of an inhibitor or competing ligand from its target. As usually defined, the EC50 is the concentration that produces a half-maximal response.
